Calls of active or inactive are those of the source. The rule behind the calls is not given here.
Key:
[1] = Cytotoxicity against human Ew36 cells selected at 120 ng/mL vincristine after 72 hrs by MTT assay; assay type: functional, cell-based; conditions: Ew36, 72 h
Summary of the method: (§1)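 Lines grown in RPMI with 10% FBS and 2 mM L-glutamine. MTT assay: 4000 cells/well attached 24 h before serially diluted drug, then 72 h exposure at 37 °C, 5% CO2. MTT in IMDM 4 h, lysis in acidified ethanol 15 min, absorbance 570 nm minus 690 nm. IC50 is the concentration halving untreated absorbance. Three independent experiments, each in triplicate.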

LLC-PK1 [2] = assay: Cytotoxicity against pig LLC-PK1 cells transfected with empty vector after 72 hrs by MTT assay; assay type: cell-based; conditions: Sus scrofa, LLC-PK1, 72 h
Summary of the method: (§2)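 LLC-PK1 empty-vector lines grown in M199 with 10% FBS; transfected lines also in 0.5 mg/mL G418. MTT assay: 4000 cells/well for 24 h, then serially diluted drug for 72 h at 37 °C, 5% CO2. MTT 4 h, acidified ethanol, A570 minus 690 nm. IC50 is 50% of untreated absorbance. Triplicate wells, three experiments.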

CHO [3] = assay: Cytotoxicity against CHO cells after 72 hrs by MTT assay; assay type: cell-based; conditions: Cricetulus griseus
Summary of the method: (§3)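 CHO and colchicine-selected C5 cells kept in AlphaMEM with 10% FBS. MTT assay: 4000 cells/well settled 24 h, then serially diluted drug added. Incubated 72 h at 37 °C, 5% CO2. MTT in IMDM for 4 h, then acidified ethanol lysis for 15 min. Read A570, background-corrected at 690 nm. IC50 is the concentration giving 50% of untreated absorbance. Three experiments, each in triplicate.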

SW-620 [4] = assay: Cytotoxicity against human SW620 cells after 72 hrs by MTT assay; assay type: functional, cell-based; conditions: SW-620, 72 h; summary of the method: as §1
NIH3T3 [5] = assay: Cytotoxicity against mouse NIH/3T3 cells transfected with wild-type P-gp G185 after 72 hrs by MTT assay; assay type: functional, cell-based; conditions: NIH3T3, 72 h
Summary of the method: (§4)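 Grown in DMEM with 10% FBS. MTT assay: 4000 cells/well, 24 h settling, serial dilutions of drug, 72 h at 37 °C in 5% CO2. MTT in IMDM 4 h, then acidified ethanol 15 min, A570 with 690 nm background. IC50 is the concentration reducing absorbance to 50% of untreated control. Three experiments in triplicate. KB-V1-R comes from KB-V1 grown long-term drug-free.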

SW-620 [6] = assay: Cytotoxicity against human SW620 cells selected at 20 ng/mL adriamycin after 72 hrs by MTT assay; assay type: functional, cell-based; conditions: SW-620, 72 h; summary of the method: as §1
CHO [7] = assay: Cytotoxicity against CHO cells selected at 1 ug/mL colchicine after 72 hrs by MTT assay; assay type: functional, cell-based; conditions: Cricetulus griseus; summary of the method: as §3
NIH3T3 [8] = assay: Cytotoxicity against mouse NIH/3T3 cells after 72 hrs by MTT assay; assay type: cell-based; conditions: NIH3T3, 72 h; summary of the method: as §4
HEK293 [9] = assay: Cytotoxicity against human HEK293 cells after 72 hrs by MTT assay; assay type: functional, cell-based; conditions: HEK293, 72 h; summary of the method: as §4
HEK293 [10] = assay: Cytotoxicity against human HEK293 cells transfected with plasmid expressing MDR1 after 72 hrs by MTT assay; assay type: functional, cell-based; conditions: HEK293, 72 h
Summary of the method: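 ABCB1-transfected HEK293 grown in DMEM with 10% FBS and 1 mg/mL G418. MTT assay: 4000 cells/well for 24 h, serial drug dilutions, 72 h at 37 °C, 5% CO2. MTT 4 h, acidified ethanol lysis, A570 corrected at 690 nm. IC50 at 50% of untreated absorbance. Three experiments in triplicate.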

[11] = Cytotoxicity against adriamycin-selected human MES-SA cells after 72 hrs by MTT assay; assay type: functional, cell-based
Summary of the method: (§5)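 MES-SA and MES-SA/Dx5 lines kept in McCoy's 5A with 10% FBS. MTT assay: seeded at 4000 cells/well for 24 h, serial drug dilutions, 72 h at 37 °C and 5% CO2. MTT 4 h, acidified ethanol lysis, A570 corrected at 690 nm. IC50 is 50% absorbance versus untreated wells. Three separate experiments in triplicate.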

OVCAR-8 = assay: Cytotoxicity against human OVCAR8 cells after 72 hrs by MTT assay; assay type: functional, cell-based; conditions: OVCAR-8, 72 h; summary of the method: as §1
NIH3T3 [12] = assay: Cytotoxicity against mouse NIH/3T3 cells selected at 1 ug/mL colchicine after 72 hrs by MTT assay; assay type: functional, cell-based; conditions: NIH3T3, 72 h; summary of the method: as §4
NCI/ADR-RES = assay: Cytotoxicity against adriamycin-selected human NCI/ADR-RES cells after 72 hrs by MTT assay; assay type: functional, cell-based; summary of the method: as §1
NIH3T3 [13] = assay: Cytotoxicity against 2.4 ug/mL vincristine selected mouse NIH/3T3 cells transfected with P-gp Ser to Asp phosphorylation mutant after 72 hrs by MTT assay; assay type: functional, cell-based; conditions: NIH3T3, 72 h; summary of the method: as §4
[14] = Cytotoxicity against human Ew36 cells after 72 hrs by MTT assay; assay type: functional, cell-based; conditions: Ew36, 72 h; summary of the method: as §1
NIH3T3 [15] = assay: Cytotoxicity against mouse NIH/3T3 cells transfected with wild type p-glycoprotein ABCB1 selected at 600 ug/ml vincristine after 72 hrs by MTT assay; assay type: functional, cell-based; conditions: NIH3T3, 72 h, in the assay text read “600 ng/ml” for “600 ug/ml”; summary of the method: as §4
LLC-PK1 [16] = assay: Cytotoxicity against pig LLC-PK1 cells after 72 hrs by MTT assay; assay type: cell-based; conditions: Sus scrofa, LLC-PK1, 72 h; summary of the method: as §2
[17] = Cytotoxicity against vinblastine-selected human KBV1 cells after 72 hrs by MTT assay; assay type: functional, cell-based; conditions: KB-V1, 72 h; summary of the method: as §4
[18] = Cytotoxicity against doxorubicin-selected human ZR-75B cells after 72 hrs by MTT assay; assay type: functional, cell-based; summary of the method: as §1
NIH3T3 [19] = assay: Cytotoxicity against mouse NIH/3T3 cells selected at 30 ug/ml vincristine after 72 hrs by MTT assay; assay type: functional, cell-based; conditions: NIH3T3, 72 h, in the assay text read “30 ng/ml” for “30 ug/ml”; summary of the method: as §4
[20] = Cytotoxicity against human MES-SA cells after 72 hrs by MTT assay; assay type: functional, cell-based; summary of the method: as §5
[21] = Selectivity ratio of IC50 for human KB-3-1 cells to IC50 for human KBV1 cells selected at 1 ug/mL vinblastine; assay type: functional
Summary of the method: (§6)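 Selectivity ratio: IC50 in the parental or empty-vector cells divided by IC50 in the P-gp-expressing cells (KB-V1, or ABCB1-transfected LLC-PK1). MTT assay: 4000 cells/well established for 24 h, then 72 h exposure to serially diluted drug at 37 °C, 5% CO2. MTT for 4 h, acidified ethanol lysis, A570 corrected at A690. IC50 is the concentration giving 50% of untreated absorbance, from at least three experiments.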

[22] = Cytotoxicity against human KB-3-1 cells after 72 hrs by MTT assay; assay type: functional, cell-based; conditions: KB 3-1, 72 h
Summary of the method: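 Grown in DMEM with 10% FBS. MTT assay: 4000 cells/well, 24 h settling, serial dilutions of drug, 72 h at 37 °C in 5% CO2. MTT in IMDM 4 h, then acidified ethanol 15 min, A570 with 690 nm background. Three experiments in triplicate. KB-V1-R comes from KB-V1 grown long-term drug-free.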

[23] = Cytotoxicity against P-gp expressing human KBV1 revertant cells after 72 hrs by MTT assay; assay type: functional, cell-based; conditions: KB-V1, 72 h, in the assay text read “P-gp-negative” for “P-gp expressing”; summary of the method: as §4
[24] = Aqueous solubility of the compound; assay type: physicochemical; conditions: buffer
[25] = Cytotoxicity against P-gp-negative human KB-3-1 cells after 72 hrs by MTT assay in presence of 100 nM TQR; conditions: KB 3-1, 72 h
[26] = Selectivity ratio of IC50 for pig LLC-PK1 cells transfected with empty vector to IC50 for pig LLC-PK1 cells; assay type: ADME, cell-based, Sus scrofa; conditions: read-out: Ratio IC50; summary of the method: as §6
NCI-H460 [27] = assay: Cytotoxicity against ABCG2-expressing human H460 cells at 10 to 20 uM after 72 hrs by MTT assay in presence of ABCG2 substrate 5 uM mitoxantrone; assay type: functional, cell-based
KB-V1 = assay: Cytotoxicity against P-gp expressing human KBV1 cells after 72 hrs by MTT assay in presence of 4 uM P-gp substrate Rh123; assay type: functional, cell-based
[28] = Cytotoxicity against P-gp expressing human KBV1 cells after 72 hrs by MTT assay in presence of 100 nM TQR; conditions: KB-V1, 72 h
NCI-H460 [29] = assay: Cytotoxicity against ABCG2-expressing human H460 cells at 10 uM after 72 hrs by MTT assay; assay type: functional, cell-based

For COc1cccc2c1C(=O)c1c(O)c3c(c(O)c1C2=O)C[C@@](O)(C(=O)CO)C[C@@H]3O[C@H]1C[C@H](N)[C@H](O)[C@H](C)O1 [DOXORUBICIN], the IC50 [1] was 0.24 µM, the IC50 (LLC-PK1 [2]) was 0.2 µM and the IC50 (CHO [3]) was 0.08 µM. The IC50 (SW-620 [4]) was 0.01 µM, the IC50 (NIH3T3 [5]) was 0.38 µM and the IC50 (SW-620 [6]) was 0.24 µM. It also gave an IC50 (CHO [7]) of 9.7 µM, an IC50 (NIH3T3 [8]) of 0.05 µM and an IC50 (HEK293 [9]) of 0.01 µM. For the same compound, the IC50 (HEK293 [10]) was 0.42 µM, the IC50 [11] was 0.87 µM and the IC50 (OVCAR-8) was 0.14 µM. It also gave an IC50 (NIH3T3 [12]) of 1.58 µM, an IC50 (NCI/ADR-RES) of 9.3 µM and an IC50 (NIH3T3 [13]) of 17.5 µM. The IC50 [14] was 0.01 µM, the IC50 (NIH3T3 [15]) was 0.69 µM and the IC50 (LLC-PK1 [16]) was 19.7 µM. For the same compound, the IC50 [17] was 4.7 µM, the IC50 [18] was 2.02 µM and the IC50 (NIH3T3 [19]) was 0.08 µM. It also gave an IC50 [20] of 0.03 µM.
With CCCCNC(=S)N/N=C1\C(=O)Nc2ccccc21 the “Ratio IC50” value [21] was 1.9, the IC50 [22] was 10.9 µM and the IC50 [17] was 5.69 µM.
In the case of O=C1Nc2ccccc2/C1=N/NC(=S)Nc1ccc2c(c1)CCC2, the “Ratio IC50” value [21] is reported as 2, the IC50 [22] is reported as 5.8 µM and the IC50 [17] is reported as 2.85 µM.
In the case of CC(C)c1ccc(NC(=S)N/N=C2\C(=O)Nc3ccccc32)cc1, the “Ratio IC50” value [21] is reported as 8.4, the IC50 [22] is reported as 9.11 µM and the IC50 [17] is reported as 1.09 µM.
For O=C1Nc2ccccc2/C1=N/NC(=S)Nc1ccc([N+](=O)[O-])cc1, the “Ratio IC50” value [21] was 8.3, the IC50 (LLC-PK1 [2]) was 28.4 µM and the IC50 [23] was 7.21 µM. For the same compound, the solubility [24] was less than 0.2 µg/mL, the IC50 [25] was 10 µM and the selectivity ratio [26] was 6.4. The Activity (NCI-H460 [27]) was “Active”, the Activity (KB-V1) was “Active” and the IC50 [22] was 15.6 µM. It also gave an IC50 [28] of 6.35 µM, an IC50 (LLC-PK1 [16]) of 4.46 µM and an IC50 [17] of 2.07 µM. The Activity (NCI-H460 [29]) was “Active”.
For O=C1Nc2ccccc2/C1=N/NC(=S)Nc1ccc(Cl)cc1, the “Ratio IC50” value [21] was 2.7, the IC50 [22] was 13.4 µM and the IC50 [17] was 4.99 µM.
O=C1Nc2ccccc2/C1=N/NC(=S)Nc1cccnc1 gave an IC50 [22] greater than 50 µM and an IC50 [17] greater than 50 µM.
For O=C1Nc2ccccc2/C1=N/NC(=S)Nc1cc(F)c(F)c(F)c1, the “Ratio IC50” value [21] was 2.1, the IC50 [22] was 4.41 µM and the IC50 [17] was 2.15 µM.
With O=C1Nc2ccccc2/C1=N/NC(=S)Nc1ccccc1 the “Ratio IC50” value [21] was 2.4, the IC50 [22] was 3.53 µM and the IC50 [17] was 1.47 µM.
For COc1ccccc1NC(=S)N/N=C1\C(=O)Nc2ccccc21, the “Ratio IC50” value [21] was 1.8, the IC50 [22] was 4.96 µM and the IC50 [17] was 2.69 µM.
For O=C1Nc2ccccc2/C1=N/NC(=S)Nc1cccc2ccccc12, the “Ratio IC50” value [21] was 2.3, the IC50 [22] was 5.12 µM and the IC50 [17] was 2.21 µM.
In the case of O=C1Nc2ccccc2/C1=N/NC(=S)NC1CCCCC1, the “Ratio IC50” value [21] is reported as 2.1, the IC50 [22] is reported as 9.14 µM and the IC50 [17] is reported as 4.38 µM.
O=C1Nc2ccccc2/C1=N/NC(=S)Nc1ccc(C(=O)O)cc1 gave an IC50 [22] greater than 50 µM and an IC50 [17] greater than 50 µM.
With COc1cc(NC(=S)N/N=C2\C(=O)Nc3ccccc32)cc(OC)c1OC the “Ratio IC50” value [21] was 3.2, the IC50 [22] was 11.1 µM and the IC50 [17] was 3.49 µM.
For O=C1Nc2ccccc2/C1=N/NC(=S)NCc1ccccc1, the “Ratio IC50” value [21] was 1.5, the IC50 [22] was 11.7 µM and the IC50 [17] was 7.63 µM.
